Experimental data taken from ChEMBL document CHEMBL4334499, “SAR Exploration of Tight-Binding Inhibitors of Influenza Virus PA Endonuclease” (J Med Chem, 2019).
The source made the active and inactive calls. The rule behind the calls is not given here.

Legend:
[1] = molecular target: Methionine aminopeptidase 2 (Homo sapiens) (UniProt P50579); test: Inhibition of recombinant human MetAP2 at 200 uM using Met-AMC as fluorogenic substrate by fluorescence assay
[2] = molecular target: Polymerase acidic protein (Influenza A virus (A/Puerto Rico/8/1934(H1N1)), UniProt P03433); test: Inhibition of Influenza A virus RNA-dependent RNA polymerase PA N-terminal endonuclease using [6-FAM]AATCGCAGGCAGCACTC[TAM] substrate and measured over 45 mins by fluorescence based assay
[3] = molecular target: T1, Arginase-1 (Homo sapiens) (UniProt P05089); test: Inhibition of human Arg1 at 200 uM using thio-arginine substrate incubated for 30 mins by Ellman's reagent based assay
T1 sequence (whole entry): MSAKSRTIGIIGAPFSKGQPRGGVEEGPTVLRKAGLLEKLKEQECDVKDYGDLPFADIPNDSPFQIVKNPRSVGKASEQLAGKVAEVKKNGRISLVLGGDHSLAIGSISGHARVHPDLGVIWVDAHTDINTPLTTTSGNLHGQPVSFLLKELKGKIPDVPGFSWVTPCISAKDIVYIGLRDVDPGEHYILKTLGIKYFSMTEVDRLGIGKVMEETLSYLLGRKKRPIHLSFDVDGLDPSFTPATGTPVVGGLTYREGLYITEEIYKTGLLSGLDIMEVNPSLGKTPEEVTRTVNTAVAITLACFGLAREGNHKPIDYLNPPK

[4] = molecular target: Carbonic anhydrase 2 (Homo sapiens) (UniProt P00918); test: Inhibition of recombinant human CA2 expressed in Escherichia coli BL21 at 200 uM incubated for 15 mins using p-Nitrophenyl acetate substrate
[5] = molecular target: Macrophage metalloelastase (Homo sapiens) (UniProt P39900); test: Inhibition of human recombinant MMP12 at 200 uM incubated for 15 mins using OmniMMP fluorogenic substrate by fluorescence based assay
[6] = (§1) Antiviral activity against Influenza A virus (A/California/04/2009(H1N1)) ATCC VR-1737 infected in MDCK cells assessed as reduction in virus-induced cytopathic effect incubated for 48 hrs by Cell-titer-Glo luminescence assay; type: functional, cell-based; conditions: ATCC VR-1737, MDCK
Procedure, shortened: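 MDCK cells at 80% confluence were exposed to virus plus a range of inhibitor concentrations for 48 h at 37 °C, 5% CO2. CPE and cell viability were then read by CellTiter-Glo luminescence.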

[7] = Cytotoxicity in MDCK cells assessed as reduction in cell viability incubated for 12 hrs by MTT assay; type: cell-based, Canis lupus familiaris; conditions: dog
[8] = Cytotoxicity in mouse NIH/3T3 cells assessed as reduction in cell viability incubated for 12 hrs by MTT assay; type: cell-based, NIH3T3
[9] = as §1, with “Selectivity index, ratio of CC50 for cytotoxicity in MDCK cells assessed as reduction in cell viability incubated for 12 hrs by MTT assay to EC50 for antiviral” for “Antiviral”; type: toxicity, cell-based; conditions: dog, read-out: Ratio CC50/EC50
[10] = as §1, with “Selectivity index, ratio of CC50 for cytotoxicity in mouse NIH/3T3 cells assessed as reduction in cell viability incubated for 12 hrs by MTT assay to EC50 for antiviral” for “Antiviral”; type: toxicity, cell-based; conditions: read-out: Ratio CC50/EC50
[11] = molecular target: Polymerase acidic protein (Influenza A virus (A/Puerto Rico/8/1934(H1N1))) (UniProt P03433)

Macrophage metalloelastase (Homo sapiens), sequence (P39900 106-470 limits assumed): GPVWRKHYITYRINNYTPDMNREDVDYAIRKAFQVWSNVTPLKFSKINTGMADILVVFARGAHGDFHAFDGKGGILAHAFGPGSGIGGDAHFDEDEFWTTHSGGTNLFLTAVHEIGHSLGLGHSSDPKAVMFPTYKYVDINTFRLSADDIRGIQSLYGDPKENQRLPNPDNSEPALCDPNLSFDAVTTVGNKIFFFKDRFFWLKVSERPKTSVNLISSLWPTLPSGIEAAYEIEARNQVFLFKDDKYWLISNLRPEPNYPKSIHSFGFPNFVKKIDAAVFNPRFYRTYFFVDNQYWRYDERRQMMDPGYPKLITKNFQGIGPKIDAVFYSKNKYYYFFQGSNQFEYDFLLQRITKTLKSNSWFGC
Methionine aminopeptidase 2 (Homo sapiens), sequence (P50579 2-478 limits assumed): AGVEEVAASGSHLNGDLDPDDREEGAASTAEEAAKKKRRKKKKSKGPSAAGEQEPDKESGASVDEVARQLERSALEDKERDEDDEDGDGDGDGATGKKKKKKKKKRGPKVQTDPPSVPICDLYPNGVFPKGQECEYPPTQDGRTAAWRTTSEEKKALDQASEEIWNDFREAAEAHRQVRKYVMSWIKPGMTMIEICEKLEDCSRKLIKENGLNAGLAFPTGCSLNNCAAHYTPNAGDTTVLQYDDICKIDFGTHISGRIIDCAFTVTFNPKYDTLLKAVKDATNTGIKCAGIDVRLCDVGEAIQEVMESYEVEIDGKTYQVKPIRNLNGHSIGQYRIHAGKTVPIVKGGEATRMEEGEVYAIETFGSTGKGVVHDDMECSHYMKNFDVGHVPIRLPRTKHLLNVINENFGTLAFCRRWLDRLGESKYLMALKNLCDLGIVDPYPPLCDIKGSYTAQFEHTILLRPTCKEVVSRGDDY

Structure (SMILES) | IC50 ([2]; read-out: IC50) [nM] | IC50 ([2]; read-out: pIC50 (converted)) [nM] | ΔTm [11] [°C] | other results
Cc1cc(-c2nnn[nH]2)ccc1-c1cc(=O)c(O)c(C(=O)O)[nH]1 | 110 | 0.1 | 16.5 | inhibition [1]: 44%; inhibition [3]: inactive; inhibition [4]: inactive; inhibition [5]: inactive; EC50 [6]: 21300 nM; CC50 at 12 h [7]: > 800000 nM; CC50 at 12 h [8]: > 800000 nM; selectivity ratio at 12 h [9]: 35 to 75; selectivity ratio at 12 h [10]: 35 to 75
O=C(O)c1cccc(-c2cc(=O)c(O)c(C(=O)O)[nH]2)c1 | 2.3 |  | 11.7 | 
O=C(O)c1ccc(-c2cc(=O)c(O)c(C(=O)O)[nH]2)cc1 | < 2 | < 2 | 11.9 | 
Cc1cccc(-c2cc(=O)c(O)c(C(=O)O)[nH]2)c1 | 4.8 |  | 10.7 | 
Cc1cc(=O)c(O)c(C(=O)O)[nH]1 |  |  | 11.1 | 
CSc1ccccc1-c1cc(=O)c(O)c(C(=O)O)[nH]1 | 3.2 |  | 11.8 | 
O=C(O)c1[nH]c(-c2ccccc2Oc2ccccc2)cc(=O)c1O | 6 |  | 10.4 | 
Cc1ccccc1-c1cc(=O)c(O)c(C(=O)O)[nH]1 |  |  | 13.2 | 
COc1ccccc1-c1cc(=O)c(O)c(C(=O)O)[nH]1 | 2.3 |  | 11.9 | 
Cc1cc(-c2noc(=O)[nH]2)ccc1-c1cc(=O)c(O)c(C(=O)O)[nH]1 | 120 | 0.126 | 16.3 | inhibition [1]: inactive; inhibition [3]: inactive; inhibition [4]: inactive; inhibition [5]: inactive
O=C(O)c1[nH]c(-c2cccc(-c3nnn[nH]3)c2)cc(=O)c1O | < 2 | < 2 | 12.9 | 
O=C(O)c1[nH]c(-c2ccccc2)cc(=O)c1O | 5.6 |  | 8.5 | 
O=C(O)c1[nH]c(-c2cccc(Oc3ccccc3)c2)cc(=O)c1O | 14 |  | 9 | 
O=C1c2c(O)c(=O)ccn2N([C@@H]2c3ccccc3SCc3c2ccc(F)c3F)[C@@H]2COCCN12 [BALOXAVIR] |  |  |  | EC50 [6]: 2200 nM; CC50 at 12 h [7]: 20000 nM; CC50 at 12 h [8]: > 800000 nM
CC(C)c1cccc(-c2cc(=O)c(O)c(C(=O)O)[nH]2)c1 | 6.3 |  | 10.1 | 
O=C(O)c1[nH]c(-c2ccc(-c3nnn[nH]3)cc2C(F)(F)F)cc(=O)c1O | 47 | 0.0501 | 17.8 | inhibition [1]: inactive; inhibition [3]: inactive; inhibition [4]: inactive; inhibition [5]: inactive; EC50 [6]: 11500 nM; CC50 at 12 h [7]: > 800000 nM; CC50 at 12 h [8]: > 800000 nM; selectivity ratio at 12 h [9]: 35 to 75; selectivity ratio at 12 h [10]: 35 to 75
Cc1cc(C(=O)O)ccc1-c1cc(=O)c(O)c(C(=O)O)[nH]1 | 230 | 0.251 | 15.3 | 
Cc1ccc(-c2cc(=O)c(O)c(C(=O)O)[nH]2)cc1 | 7.2 |  | 10.3 | 
O=C(O)c1[nH]c(-c2ccccc2C(F)(F)F)cc(=O)c1O | < 2 | < 2 | 13.3 | EC50 [6]: 10400 nM; CC50 at 12 h [7]: > 800000 nM; CC50 at 12 h [8]: > 800000 nM; selectivity ratio at 12 h [9]: 35 to 75; selectivity ratio at 12 h [10]: 35 to 75
O=C(O)/C(O)=C/C(=O)C1(Cc2ccc(Cl)cc2)CCN(Cc2ccccc2)CC1 |  |  |  | EC50 [6]: 7400 nM; CC50 at 12 h [7]: > 800000 nM; CC50 at 12 h [8]: > 800000 nM; selectivity ratio at 12 h [9]: 35 to 75; selectivity ratio at 12 h [10]: 35 to 75
O=C(O)c1[nH]c(-c2ccc(Oc3ccccc3)cc2)cc(=O)c1O | 25 |  | 8.1 | 
CC(C)c1ccccc1-c1cc(=O)c(O)c(C(=O)O)[nH]1 | 3.2 |  | 11.6 | 
CCc1ccccc1-c1cc(=O)c(O)c(C(=O)O)[nH]1 | < 2 | < 2 | 13.1 | 
O=C(O)c1[nH]c(-c2ccc(-c3nnn[nH]3)cc2)cc(=O)c1O | < 2 | < 2 | 14.1 | EC50 [6]: 7700 nM; CC50 at 12 h [7]: > 800000 nM; CC50 at 12 h [8]: > 800000 nM; selectivity ratio at 12 h [9]: > 100; selectivity ratio at 12 h [10]: > 100
